These results are taken from ChEMBL document CHEMBL3779892, “Increasing the binding affinity of VEGFR-2 inhibitors by extending their hydrophobic interaction with the active site: Design, synthesis and biological evaluation of 1-substituted-4-(4-methoxybenzyl)phthalazine derivatives” (Eur J Med Chem, 2016).

Common to all, as to assay type: functional
The nature of experiment [1]: Growth inhibition of human Caki1 cells at 10 uM after 48 hrs by sulforhodamine B assay. To be noted: CAKI-1, 48 h, read-out: GI. Summed up: (§1)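 Run at NCI on the 60-line panel. Cells grown in RPMI 1640 with 5% FBS and 2 mM L-glutamine, plated at 5000–40,000 cells/well by doubling time, and held 24 h at 37 °C before dosing. Drug (DMSO stock) given at a single final 10 µM in triplicate wells for 48 h. Adherent cells fixed with cold TCA (10% final), suspension cells with 16% TCA. SRB stain read at 515 nm. Percent growth from Tz, C and Ti.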

Experiment [2] can be described thus: Growth inhibition of human UACC62 cells at 10 uM after 48 hrs by sulforhodamine B assay. The conditions noted are these: UACC-62, 48 h, read-out: GI. Summed up: (§2)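 NCI-60 panel, adherent cells grown in RPMI 1640 with 5% FBS and 2 mM L-glutamine, plated at 5000–40,000 cells/well and preincubated 24 h at 37 °C, 5% CO2. 10 µM final compound from DMSO stock, triplicate wells, 48 h. Fixed with cold TCA (10% final, 60 min, 4 °C) and stained with 0.4% SRB. Absorbance read at 515 nm; growth calculated against time-zero and control wells.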
On the technique in general: In SRB staining, fixed cells bind dye roughly in proportion to their protein.

Experiment [3] can be described thus: Growth inhibition of human SNB75 cells at 10 uM after 48 hrs by sulforhodamine B assay. To be noted: SNB-75, 48 h, read-out: GI. The method, boiled down: as §1
Experiment [4] in a line: Growth inhibition of human DU145 cells at 10 uM after 48 hrs by sulforhodamine B assay. To be noted: DU-145, 48 h, read-out: GI. The method, boiled down: as §1
A further experiment deals with T47D. Kind of experiment: Growth inhibition of human T47D cells at 10 uM after 48 hrs by sulforhodamine B assay. The conditions noted are these: read-out: GI. The method, boiled down: as §2
Experiment [5] in a line: Growth inhibition of human MOLT4 cells at 10 uM after 48 hrs by sulforhodamine B assay. To be noted: MOLT-4, 48 h, read-out: GI. Summed up: as §1
The subject of the next experiment is MDA-MB-231. The experiment can be described thus: Growth inhibition of human MDA-MB-231 cells at 10 uM after 48 hrs by sulforhodamine B assay. To be noted: MDA-MB-231, 48 h, read-out: GI. The method, boiled down:
as §1

Experiment [6] in a line: Growth inhibition of human TK10 cells at 10 uM after 48 hrs by sulforhodamine B assay. To be noted: TK-10, 48 h, read-out: GI. Summed up:
as §2

For a further experiment, the system named is NCI-H226. Kind of experiment: Growth inhibition of human NCI-H226 cells at 10 uM after 48 hrs by sulforhodamine B assay. The conditions noted are these: NCI-H226, 48 h, read-out: GI. The method, boiled down:
as §1

The next experiment deals with MDA-MB-435. The experiment can be described thus: Growth inhibition of human MDA-MB-435 cells at 10 uM after 48 hrs by sulforhodamine B assay. The conditions noted are these: MDA-MB-435, 48 h, read-out: GI. Summed up: as §1
The next experiment concerns 786-0. Kind of experiment: Growth inhibition of human 786-0 cells at 10 uM after 48 hrs by sulforhodamine B assay. The conditions noted are these: 786-0, 48 h, read-out: GI. The method, boiled down: as §1
The test system of another experiment is A498. Kind of experiment: Growth inhibition of human A498 cells at 10 uM after 48 hrs by sulforhodamine B assay. The conditions noted are these: A498, 48 h, read-out: GI. Summed up: as §1
Experiment [7] is described as follows: Growth inhibition of human OVCAR3 cells at 10 uM after 48 hrs by sulforhodamine B assay. The conditions noted are these: OVCAR-3, 48 h, read-out: GI. Summed up: as §1
Experiment [8] in a line: Growth inhibition of human Hs 578T cells at 10 uM after 48 hrs by sulforhodamine B assay. To be noted: read-out: GI. The method, boiled down: as §1
A further experiment relates to NCI-H23. The experiment can be described thus: Growth inhibition of human NCI-H23 cells at 10 uM after 48 hrs by sulforhodamine B assay. The conditions noted are these: NCI-H23, 48 h, read-out: GI. The method, boiled down:
as §1

Experiment [9] in a line: Growth inhibition of human HOP62 cells at 10 uM after 48 hrs by sulforhodamine B assay. To be noted: HOP-62, 48 h, read-out: GI. Summed up: as §1
Experiment [10] in a line: Growth inhibition of human NCI-ADR-RES cells at 10 uM after 48 hrs by sulforhodamine B assay. To be noted: read-out: GI. Summed up:
as §1

A short description of experiment [11]: Growth inhibition of human UACC257 cells at 10 uM after 48 hrs by sulforhodamine B assay. To be noted: UACC-257, 48 h, read-out: GI. The method, boiled down: as §2
The nature of experiment [12]: Growth inhibition of human SF539 cells at 10 uM after 48 hrs by sulforhodamine B assay. The conditions noted are these: SF-539, 48 h, read-out: GI. The method, boiled down: as §1
A further experiment deals with U-251. Kind of experiment: Growth inhibition of human U251 cells at 10 uM after 48 hrs by sulforhodamine B assay. The conditions noted are these: U-251, 48 h, read-out: GI. Summed up:
as §2

Another experiment deals with NCI-H322M. The experiment can be described thus: Growth inhibition of human NCI-H322M cells at 10 uM after 48 hrs by sulforhodamine B assay. To be noted: read-out: GI. The method, boiled down:
as §1

Another experiment deals with NCI-H522. Kind of experiment: Growth inhibition of human NCI-H522 cells at 10 uM after 48 hrs by sulforhodamine B assay. To be noted: NCI-H522, 48 h, read-out: GI. Summed up: as §1
Experiment [13] in a line: Growth inhibition of human IGROV1 cells at 10 uM after 48 hrs by sulforhodamine B assay. To be noted: IGROV-1, 48 h, read-out: GI. The method, boiled down:
as §1

Take `COc1ccc(Cc2nnc(Nc3ccc(NC(=O)Nc4ccc(Cl)cc4)cc3)c3ccccc23)cc1`: the inhibition of growth at 10 µM in experiment [1] is < 30%; in experiment [2], < 30%; in experiment [3] it was 49%; in experiment [4], < 30%; with T47D, 37%; in experiment [5], 44%. Further, the inhibition of growth at 10 µM in the experiment with MDA-MB-231 was 30%; in [6], < 30%; with NCI-H226 it was < 30%; in the experiment on MDA-MB-435, < 30%; in the experiment on 786-0, 58%; in the experiment with A498 it was 32%. The inhibition of growth at 10 µM in [7] was < 30%; in [8], 75%; with NCI-H23, < 30%; in experiment [9], < 30%; in experiment [10], < 30%; in experiment [11], < 30%. The inhibition of growth at 10 µM in experiment [12] was 41%; with U-251, 48%; with NCI-H322M it was < 30%; with NCI-H522 it was 43%; in experiment [13], < 30%.
In the case of `COc1ccc(Cc2nnc(Nc3ccc(NC(=O)Nc4ccc(C#N)cc4)cc3)c3ccccc23)cc1`, the inhibition of growth at 10 µM in [1] was < 30%; in experiment [2], < 30%; in experiment [3], 57%; in experiment [4], < 30%; in the experiment on T47D, 48%; in experiment [5], 56%. For the same molecule, the inhibition of growth at 10 µM was 63% with MDA-MB-231; < 30% in experiment [6]; < 30% with NCI-H226; < 30% in the experiment on MDA-MB-435; 83% in the experiment on 786-0; 54% in the experiment with A498. Also, the inhibition of growth at 10 µM in experiment [7] is < 30%; in [8] it was 105%; in the experiment on NCI-H23, < 30%; in experiment [9], 33%; in [10], < 30%; in experiment [11], < 30%. Moreover, the inhibition of growth at 10 µM is 67% in experiment [12]; 63% with U-251; < 30% in the experiment on NCI-H322M; 54% in the experiment with NCI-H522; 46% in [13].
Consider `COc1ccc(Cc2nnc(Nc3ccc(Cl)c(C(F)(F)F)c3)c3ccccc23)cc1`, for which the inhibition of growth at 10 µM was 35% in experiment [1]; 41% in experiment [2]; < 30% in experiment [3]; 37% in [4]; 59% in the experiment with T47D; 69% in experiment [5]. Moreover, the inhibition of growth at 10 µM in the experiment on MDA-MB-231 is 40%; in experiment [6], 40%; in the experiment on NCI-H226 it was 43%; in the experiment with MDA-MB-435, < 30%; in the experiment with 786-0, 41%; with A498, 46%. In addition, the inhibition of growth at 10 µM in experiment [7] is 59%; in [8] it was 34%; in the experiment on NCI-H23 it was 40%; in experiment [9], < 30%; in experiment [10] it was 50%; in [11], < 30%. Also, the inhibition of growth at 10 µM stood at 42% in experiment [12]; 59% in the experiment with U-251; 37% in the experiment on NCI-H322M; 49% with NCI-H522; 32% in experiment [13].
For `COc1ccc(Cc2nnc(Nc3ccc(Cl)cc3)c3ccccc23)cc1`, the inhibition of growth at 10 µM in experiment [1] was 37%; in experiment [2], 60%; in experiment [3] it was < 30%; in experiment [4], 42%; in the experiment on T47D, 44%; in experiment [5], 48%. Besides, the inhibition of growth at 10 µM in the experiment on MDA-MB-231 came to 36%; in [6], 52%; in the experiment on NCI-H226, 34%; with MDA-MB-435, 30%; in the experiment on 786-0 it was 43%; in the experiment on A498, 53%. In addition, the inhibition of growth at 10 µM is 40% in [7]; 35% in [8]; 39% in the experiment on NCI-H23; 40% in experiment [9]; 48% in [10]; < 30% in [11]. Also, the inhibition of growth at 10 µM in experiment [12] amounted to 46%; in the experiment with U-251, 38%; in the experiment on NCI-H322M, 45%; with NCI-H522, 38%; in experiment [13], 36%.
With `COc1ccc(Cc2nnc(Nc3cccc(C(F)(F)F)c3)c3ccccc23)cc1`, the inhibition of growth at 10 µM was 32% in experiment [1]; 42% in experiment [2]; < 30% in experiment [3]; < 30% in [4]; 56% in the experiment with T47D; 60% in experiment [5]. Moreover, the inhibition of growth at 10 µM in the experiment with MDA-MB-231 was 46%; in [6] it was < 30%; in the experiment on NCI-H226, 40%; with MDA-MB-435 it was < 30%; in the experiment on 786-0, 33%; in the experiment on A498, 40%. For the same molecule, the inhibition of growth at 10 µM in experiment [7] was 48%; in [8], < 30%; in the experiment with NCI-H23, 42%; in experiment [9], < 30%; in [10], 40%; in [11] it was < 30%. Moreover, the inhibition of growth at 10 µM is 36% in experiment [12]; 44% in the experiment with U-251; < 30% in the experiment on NCI-H322M; 45% in the experiment on NCI-H522; 37% in experiment [13].
Consider `COc1ccc(Cc2nnc(Nc3ccccc3)c3ccccc23)cc1`, for which the inhibition of growth at 10 µM was < 30% in [1]; < 31% in experiment [2]; < 30% in experiment [3]; < 30% in experiment [4]; < 30% in the experiment on T47D; < 30% in experiment [5]. Moreover, the inhibition of growth at 10 µM in the experiment with MDA-MB-231 is < 30%; in experiment [6] it was < 30%; in the experiment on NCI-H226 it was < 30%; in the experiment on MDA-MB-435, < 30%; in the experiment on 786-0 it was < 30%; with A498, 35%. The inhibition of growth at 10 µM (in [7]; in [8]; in the experiment on NCI-H23; in experiment [9]; in [10]; in experiment [11]) was < 30% each time. Further, the inhibition of growth at 10 µM (in [12]; in the experiment on U-251; in the experiment with NCI-H322M; with NCI-H522; in experiment [13]) was < 30% throughout.
